{
  "source": "paper PMC5814953",
  "about": "(Nucleic Acids Research, 2017)",
  "molecules": {"B1": {"name": "SpCENP-A NTD 4PA peptide (quadruple P-to-A mutations of the GRANT prolines), biotinylated (peptide, UniProt Q9Y812 1-20, looked up)", "peptide": "MAKKSLMAEAGDAIARARKK", "modifications": "also: biotinylated, position not given here"}},
  "key": {"[1]": {"system": "Sim3-FLAG", "test": "Biotinylated peptide pull-down of Sim3-FLAG from yeast cell extract, immunoblot", "type": "binding, Schizosaccharomyces pombe"}, "[2]": {"system": "Ani2", "test": "2D 1H ROESY NMR, cis-trans isomerization of NTD peptide by Ani2", "type": "biochemical, Schizosaccharomyces pombe"}, "[3]": {"system": "Ani1", "test": "2D 1H ROESY NMR, cis-trans isomerization of NTD peptide by Ani1", "type": "biochemical, Schizosaccharomyces pombe"}, "[4]": {"test": "2D 1H ROESY NMR of NTD peptide in the absence of isomerase", "type": "physicochemical", "settings": "pH 6.5, 25°C", "how_it_was_run": "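Synthetic NTD peptide at 2 mM in 20 mM phosphate buffer (90% H2O/10% D2O), pH 6.5, run at 25°C. No isomerase was added; the paired runs contained 0.03 mM bacterially produced Ani1 or Ani2.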"}, "[5]": {"biological_target": "T1, Sim3-His, bacterially purified recombinant Sim3 protein (S. pombe, UniProt Q9USQ4 1-396)", "T1 sequence (looked up)": "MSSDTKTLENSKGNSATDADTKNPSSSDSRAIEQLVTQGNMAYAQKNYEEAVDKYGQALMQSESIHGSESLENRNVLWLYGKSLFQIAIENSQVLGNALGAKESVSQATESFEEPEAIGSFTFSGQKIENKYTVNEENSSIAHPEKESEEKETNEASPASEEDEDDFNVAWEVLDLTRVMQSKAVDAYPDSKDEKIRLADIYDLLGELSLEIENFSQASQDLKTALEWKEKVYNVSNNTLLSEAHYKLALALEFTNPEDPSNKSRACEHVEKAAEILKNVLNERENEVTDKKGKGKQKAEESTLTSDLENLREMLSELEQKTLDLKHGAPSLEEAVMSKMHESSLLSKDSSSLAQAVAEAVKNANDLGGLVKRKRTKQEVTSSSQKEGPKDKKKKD", "test": "ITC"}},
  "note": "Ends that are not written are not given here. Peptide text beside a SMILES is read from it. * marks the point of attachment. Biotin = O=C1N[C@H]2[C@H](CS[C@H]2CCCCC(=O)*)N1",
  "data": [
    {"molecule": "CC[C@H](C)[C@H](NC(=O)[C@@H]1CCCN1C(=O)[C@H](CC(=O)O)NC(=O)CNC(=O)[C@@H]1CCCN1C(=O)[C@H](CCC(=O)O)NC(=O)[C@H](C)NC(=O)[C@H](CCSC)NC(=O)[C@H](CC(C)C)NC(=O)[C@H](CO)NC(=O)[C@H](CCCCN)NC(=O)[C@H](CCCCN)NC(=O)[C@H](C)NC(=O)[C@@H](N)CCSC)C(=O)N1CCC[C@H]1C(=O)N[C@@H](CCCNC(=N)N)C(=O)N1CCC[C@H]1C(=O)N[C@@H](CCCNC(=N)N)C(=O)N[C@@H](CCCCN)C(=O)N[C@@H](CCCCN)C(=O)N[C@@H](CCCNC(=N)N)C(=O)N[C@@H](Cc1ccc(O)cc1)C(=O)N[C@@H](CCCNC(=N)N)C(=O)N1CCC[C@H]1C(=O)NCC(=O)N[C@H](C(=O)N[C@H](C(=O)N[C@@H](C)C(=O)N[C@@H](CC(C)C)C(=O)N[C@@H](CCCNC(=N)N)C(=O)N[C@@H](CCCCNC(=O)CCCC[C@@H]1SC[C@@H]2NC(=O)N[C@@H]21)C(=O)O)[C@@H](C)O)[C@@H](C)O", "note": "[WT SpCENP-A NTD] (H-MAKKSLMAEPGDPIPRPRKKRYRPGTTALRK(Biotin)-OH; N-terminus and C-terminus assumed)", "values": [
      {"measurement": "reduction of Sim3-FLAG interaction", "setting": "[1]; WT peptide, absence of both ani1 and ani2, vs WT cells (1–0.57)", "result": "~43", "unit": "%"},
      {"measurement": "effect of single null mutation of ani1 or ani2 on Sim3-FLAG binding (in words)", "setting": "[1]; Δani1 or Δani2 single mutant cell extract, Figure 6B bottom gel", "result": "did not grossly affect the binding"}
    ]},
    {"molecule": "SLMAEPGDPIPRPR", "values": [
      {"measurement": "cis-trans exchange cross-peaks", "setting": "[2]; presence of 0.03 mM Ani2, 2 mM peptide, 20 mM phosphate (90% H2O + 10% D2O, pH 6.5), 25°C", "result": "two prominent and reproducible exchange cross-peaks corresponding to Ile14 and Arg16"},
      {"measurement": "cross peaks corresponding to P10 or P13", "setting": "[2]; presence of Ani2, 2 mM peptide, pH 6.5, 25°C", "result": "No cross peaks were found corresponding to P10 or P13"},
      {"measurement": "cis-trans exchange cross-peaks", "setting": "[3]; presence of 0.03 mM Ani1, 2 mM peptide, 20 mM phosphate (90% H2O + 10% D2O, pH 6.5), 25°C", "result": "two prominent and reproducible exchange cross-peaks corresponding to Ile14 and Arg16"},
      {"measurement": "cross peaks corresponding to P10 or P13", "setting": "[3]; presence of Ani1, 2 mM peptide, pH 6.5, 25°C", "result": "No cross peaks were found corresponding to P10 or P13"},
      {"measurement": "cis-trans exchange cross-peaks", "setting": "[4]; absence of Ani1 or Ani2, 2 mM peptide, 20 mM phosphate", "result": "no cross-peaks were observed"},
      {"measurement": "speed of the cis- and trans-conformational switch", "setting": "[4]; absence of Ani1 or Ani2, too slow to be detected under the NMR time scale, 2 mM peptide", "result": "< 0.1", "unit": "s⁻¹"}
    ]},
    {"molecule": "B1", "values": [
      {"measurement": "Kd", "setting": "[5]", "result": 4.5, "unit": "µM"}
    ]}
  ]
}
